# IDH1 mut inh = IDH1 R132H (human) inhibition; O75874; IDH1 R132H reductase, diaphorase/resazurin fluorescence, 60 min; inhibition, % at 10 µM; 0.18% of 70,000 active; AID 624101; in the data active means inhibition above about 34%; inconclusive means no clear call, values can overlap the other calls; inactive means below about 11%;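 further: 0% = DMSO and 100% = no enzyme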
# T cruzi growth-1 = T. cruzi proliferation inhibition | 5.9% of 77,000 active | inhibition, % at 8.34 µM | AID 624255 | T. cruzi beta-gal in NIH3T3, GalScreen luminescence, 90 h;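 active means mean inhibition above about 93%, with at least 55% of replicates each passing it, limit read from the data, passing the limit was not always enough; inconclusive means only one of those two conditions holds; inactive means neither condition holds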
# KDM4C inh = KDM4C (human) demethylase inhibition; GST-KDM4C 2-372, H3K9me3 peptide, LANCE TR-FRET; inhibition, % at 12.5 µM; 0.15% of 96,000 active;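 active means mean replicate inhibition above about 25%, with at least 55% of replicates also reaching it, limit read from the data, passing the limit was not always enough; inconclusive means only one of those two conditions met; inactive means neither condition met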
# Target sequence (Q9H3R0 2-372 limits assumed): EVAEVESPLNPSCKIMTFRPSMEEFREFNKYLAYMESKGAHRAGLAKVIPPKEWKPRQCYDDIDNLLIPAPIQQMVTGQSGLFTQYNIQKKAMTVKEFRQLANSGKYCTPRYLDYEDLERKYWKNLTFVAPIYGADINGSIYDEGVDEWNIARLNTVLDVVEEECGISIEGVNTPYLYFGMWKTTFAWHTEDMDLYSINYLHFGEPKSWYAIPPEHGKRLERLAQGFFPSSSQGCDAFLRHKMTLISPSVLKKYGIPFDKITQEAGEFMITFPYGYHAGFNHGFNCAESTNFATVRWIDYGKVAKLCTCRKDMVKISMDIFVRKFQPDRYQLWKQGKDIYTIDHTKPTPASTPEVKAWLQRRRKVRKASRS
#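 Assay system: GST-GASC-1 enzyme fragment 2-372 | Amount: 10 nM enzyme | Medium: HEPES buffer, pH 7.5, plus ascorbate | Reagent: H3K9me3 peptide substrate, Fe(II), 2-oxoglutarate | Doses: Single-point compound screen | Incubation: 30 min demethylation and 1 h detection at room temperature | Measured by: LANCE TR-FRET, excitation 340 nm, emissions 618 and 671 nm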
# T cruzi growth-2 = inhibitors of T. cruzi proliferation; T. cruzi beta-gal in NIH3T3, GalScreen luminescence, 90 h; AID 651739; 72% of 5,600 active; inhibition, % at 8.35 µM; shares compounds with T cruzi growth-1;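 active means mean replicate inhibition above about 95% and at least 55% of replicates individually reaching it, limit read from the data; inconclusive means only one of the two criteria is met; inactive means neither criterion is met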
# T cruzi growth-3 = Trypanosoma cruzi proliferation inhibition; inhibition, % at 2.09 µM; T. cruzi beta-gal in NIH3T3, GalScreen luminescence, 90 h; shares compounds with T cruzi growth-1; 21% of 5,600 active; AID 651740;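 active means mean inhibition above about 95%, with at least 55% of replicates also reaching it, limit read from the data; inconclusive means meets just one of the two conditions; inactive means meets neither condition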;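 further: plate controls were neutral control median for no effect and positive control median for full effect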
# NIH3T3 tox = kills mouse NIH/3T3 fibroblasts; shares compounds with T cruzi growth-1; NIH/3T3 viability, CellTiter-Glo ATP luminescence, 90 h; cytotoxicity (signal decrease), % at 8.35 µM; 14% of 5,600 active; AID 651742;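 active means mean signal decrease across replicates above about 35% based on untreated-well scatter, with enough replicates individually passing, limit read from the data; inconclusive means no rule stated though some were filed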;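 further: 0% = median of neutral control wells and 100% = median of positive control wells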
# 3T3 cytotox 2 = kills mouse NIH/3T3 fibroblasts; inhibition, % at 24.9 µM; NIH/3T3 viability, CellTiter-Glo ATP luminescence, 90 h; 56% of 5,600 active; AID 651744; shares compounds with T cruzi growth-1;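 active means mean loss of cell viability signal at or above a set limit, and enough replicates individually reaching it; inconclusive means meets only the mean limit or only the replicate share; inactive means meets neither condition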;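 further: 0% = median of neutral control wells and 100% = median of positive control wells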
# The depositor's hits bear a star; ? = inconclusive; . = no result shown. Only a selection was taken, and hits are over-represented in it overall.
SMILES,IDH1 mut inh,T cruzi growth-1,KDM4C inh,T cruzi growth-2,T cruzi growth-3,NIH3T3 tox,3T3 cytotox 2
N#C[C@H]1[C@@H](c2ccc(C3=CCCCC3)cc2)[C@H](CO)N1C(=O)c1ccccn1,.,31.3,0.1,.,.,.,.
C/C=C/c1ccc2c(c1)O[C@@H](CN(C)S(=O)(=O)c1ccccc1OC)[C@@H](C)CN([C@@H](C)CO)S2(=O)=O,-1.9,67.4,-0.9,.,.,.,.
COc1cccc(NC(=O)N(C)C[C@H]2Oc3cc(C#CC4(O)CCCC4)ccc3S(=O)(=O)N([C@H](C)CO)C[C@@H]2C)c1,.,.,-1.2,.,.,.,.
C[C@@H]1CN([C@@H](C)CO)C(=O)c2cc(NS(=O)(=O)c3ccc(Cl)cc3)ccc2O[C@@H](C)CCCCO[C@@H]1CN(C)C(=O)Nc1cccc2ccccc12,0.8,98.8*,-0.1,105.4*,?,16.0,18.4
N#Cc1cccc(-c2ccc3c(c2)[C@@H]2[C@@H](CCN2Cc2ccc4c(c2)OCO4)[C@@H](CO)N3)c1,.,21.6,0.2,.,.,.,.
C[C@@H]1CN([C@H](C)CO)C(=O)c2cc(NS(=O)(=O)c3ccc(F)cc3)ccc2O[C@@H](C)CCCCO[C@@H]1CN(C)S(=O)(=O)c1ccc(Cl)cc1,0.7,98.7,1.1,.,.,.,.
CC(=O)c1ccc(NC(=O)CN(C)S(=O)(=O)c2ccc(Cl)cc2)cc1,0.0,.,.,.,.,.,.
CCNC(=O)[C@H]1[C@H](CO)[C@H]2Cn3c(ccc(-c4cccnc4)c3=O)[C@@H]1N2Cc1ccccc1,.,7.2,0.6,.,.,.,.
N#C[C@H]1[C@@H](c2ccc(C3=CCCCC3)cc2)[C@@H](CO)N1C(=O)c1ccccn1,.,102.6*,1.6,103.6*,117.0*,6.3,104.7*
C[C@H]1CN([C@@H](C)CO)C(=O)Cc2cc(NC(=O)c3ccncc3)ccc2O[C@H]1CN(C)S(=O)(=O)c1cn(C)cn1,4.0,-10.8,-2.1,.,.,.,.
COc1ccc(C#Cc2ccc([C@H]3[C@@H](CO)N4CCCCN(C(=O)Nc5ccccc5)C[C@@H]34)cc2)cc1,.,124.8*,-2.9,110.6*,113.6*,12.2,30.5*
C[C@@H]1CN([C@@H](C)CO)C(=O)c2cc(C#Cc3ccccc3F)cnc2O[C@@H]1CN(C)C(=O)Cc1cccnc1,10.7,.,17.2,.,.,.,.
C[C@H](CO)N1C[C@H](C)[C@@H](CN(C)C(=O)NC2CCCCC2)OCCCC[C@H](C)Oc2ccc(NC(=O)Nc3ccc(F)cc3)cc2C1=O,1.4,105.2*,-0.5,102.5*,26.8,11.7,24.0
CCCNC(=O)C[C@@H]1C[C@@H]2c3cc(NC(=O)CN(C)C)ccc3O[C@@H]2[C@H](CO)O1,0.5,87.8,0.9,.,.,.,.
C[C@H]1CN([C@@H](C)CO)S(=O)(=O)c2ccc(-c3cccc(F)c3)cc2O[C@@H]1CN(C)C(=O)c1cccc(F)c1,2.2,83.3,-1.7,.,.,.,.
CS(=O)(=O)N1CC(=O)N2[C@H](CO)[C@@H](c3ccc(C#CC4CCCC4)cc3)[C@@H]2C1,.,.,-1.0,.,.,.,.
C[C@H]1CCCCO[C@H](CN(C)C(=O)Nc2cccc3ccccc23)[C@@H](C)CN([C@@H](C)CO)C(=O)c2cc(NS(=O)(=O)c3ccc(Cl)cc3)ccc2O1,.,?,-0.1,97.3*,119.3*,-26.2,-9.8
Cc1ccc(S(=O)(=O)N[C@@H]2CC[C@@H](CCNC(=O)C3CCCCC3)O[C@@H]2CO)cc1,-0.2,14.9,-0.1,.,.,.,.
C[C@@H]1CN([C@H](C)CO)C(=O)Cc2cc(NS(=O)(=O)c3ccc(F)cc3)ccc2O[C@@H]1CN(C)C,.,-24.8,1.5,.,.,.,.
CN(C)CC#Cc1ccc([C@H]2[C@@H](CO)N3CCCCN(C(=O)Nc4ccccc4F)C[C@@H]23)cc1,.,33.1,5.2,.,.,.,.
O=C(N/N=C/c1cccc2ccccc12)c1ccccc1O,0.1,.,.,.,.,.,.
COCC(=O)N1CCCCN2[C@H](CO)[C@@H](c3ccc(C#Cc4ccc(OC)cc4)cc3)[C@@H]2C1,.,107.6*,-0.4,?,5.6,17.5,86.1*
COc1ccccc1-c1ccc2c(c1)O[C@H](CN(C)C)[C@H](C)CN([C@@H](C)CO)S2(=O)=O,-0.1,74.9,1.5,.,.,.,.
C/C=C/c1ccc([C@H]2[C@@H](CO)N3CCCCN(C(=O)Nc4ccc(OC)cc4)C[C@H]23)cc1,.,?,-0.4,85.4,10.0,-1.4,89.8*
O=C(Nc1ccc(-c2ccccc2)cc1)[C@H]1[C@H](CO)[C@H]2Cn3c(cccc3=O)[C@H]2N1CC1CCCCC1,.,?,-0.9,85.3,110.2*,19.9,106.9*
SMILES,IDH1 mut inh,T cruzi growth-1,KDM4C inh,T cruzi growth-2,T cruzi growth-3,NIH3T3 tox,3T3 cytotox 2
O=C(CSc1nc(-c2ccccc2)cc(=O)[nH]1)NCC1CCCO1 (stereo unspecified),-0.5,.,.,.,.,.,.
COCC(=O)Nc1ccc2c(c1)[C@H]1C[C@H](CC(=O)NCc3ccc(Cl)cc3)O[C@@H](CO)[C@H]1O2,-0.1,-22.3,2.2,.,.,.,.
CC1CCc2c(sc(NC(=O)CCN3C(=O)c4ccccc4C3=O)c2C#N)C1 (stereo unspecified),-0.1,.,.,.,.,.,.
Cc1cccc(-c2ccc([C@H]3[C@H]4CN(C(=O)c5ccncc5)CCCCN4[C@H]3CO)cc2)c1,.,31.8,1.4,.,.,.,.
CO[C@H]1CN(C)C(=O)c2ccc(NC(=O)NC(C)C)cc2OC[C@@H](C)N(Cc2ccccn2)C[C@H]1C,-0.1,109.0*,-1.0,53.1,-2.0,6.1,-7.9
COc1ccc(NC(=O)N(C)C[C@H]2Oc3ccc(NC(=O)Nc4ccccc4)cc3CC(=O)N([C@@H](C)CO)C[C@H]2C)cc1,2.7,-5.4,2.9,.,.,.,.
C[C@@H]1CCCCO[C@H](CN(C)Cc2ccc(Cl)c(Cl)c2)[C@@H](C)CN([C@@H](C)CO)C(=O)c2cc(NC(=O)Nc3ccc(F)cc3)ccc2O1,0.8,100.8*,-1.4,90.8,112.4*,-8.2,33.5*
C[C@@H]1CN([C@@H](C)CO)C(=O)c2cc(NC(=O)Nc3ccc(C(F)(F)F)cc3)ccc2O[C@@H](C)CCCCO[C@@H]1CN(C)S(=O)(=O)c1cccs1,1.9,37.5,-0.9,.,.,.,.
COc1ccc(CN(C)C[C@@H]2Oc3ccc(NC(=O)Cc4cn(C)c5ccccc45)cc3C(=O)N([C@@H](C)CO)C[C@@H]2C)cc1,-17.7,29.0,0.7,.,.,.,.
CCCC#Cc1ccc2c(c1)O[C@H](CN(C)CCC)[C@H](C)CN([C@@H](C)CO)S2(=O)=O,-1.4,74.6,-1.5,.,.,.,.
C[C@@H]1CN([C@@H](C)CO)C(=O)c2cc(NS(=O)(=O)c3ccc(F)cc3)ccc2O[C@@H](C)CCCCO[C@@H]1CN(C)S(=O)(=O)c1ccc(Cl)cc1,-0.3,?,1.5,106.5*,102.9*,-22.7,?
C[C@H](CO)N1C[C@H](C)[C@H](CN(C)C(=O)Nc2cccc3ccccc23)Oc2c(NC(=O)c3ccncc3)cccc2C1=O,4.5,75.7,0.5,.,.,.,.
CC(C)C#Cc1ccc2c(c1)O[C@H](CN(C)Cc1ccccc1)[C@H](C)CN([C@H](C)CO)S2(=O)=O,0.2,105.2*,2.5,102.1*,77.9,8.2,103.0*
C[C@H](CO)N1C[C@H](C)[C@@H](CN(C)S(=O)(=O)c2ccc(Cl)cc2)OCCCC[C@H](C)Oc2ccc(NC(=O)CCCN(C)C)cc2C1=O,3.2,21.6,1.5,.,.,.,.
